# Laboratory results reported in ChEMBL document CHEMBL3792371 (Bioorg Med Chem Lett, 2016).
# pKi: −log10 of the molar value.
# How the values were obtained:
# [1] = target: Sodium-dependent dopamine transporter (Rattus norvegicus, UniProt P23977); experiment: Inhibition of DAT in rat striatal synaptosomes assessed as reduction of [3H]dopamine uptake preincubated for 5 mins followed by [3H]dopamine addition measured after 10 mins by liquid scintillation spectrometric method; assay type: subcellular, Striatum
# How it was run: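 Rat striatum homogenized in ice-cold 0.32 M sucrose with 5 mM NaHCO3 (pH 7.4), spun at 2000g and then 20,000g. Synaptosomes (20 µg protein) were resuspended in oxygenated Krebs'-HEPES buffer (pH 7.4) with pargyline and ascorbic acid. Inhibitor was 0.1 nM–1 mM final (7–9 concentrations), run in duplicate at 34 °C. [3H]DA was 10 nM final. Nonspecific uptake was defined with 10 µM GBR 12909. Reactions were filtered on GF/B filters. Specific uptake was expressed as % of control, n = 3–4 rats.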
# [2] = target: Sodium-dependent serotonin transporter (Rattus norvegicus, UniProt P31652); experiment: Inhibition of SERT in rat striatal synaptosomes assessed as reduction of [3H]5-HT uptake preincubated for 5 mins followed by [3H]5-HT addition measured after 10 mins by liquid scintillation spectrometric method; assay type: subcellular, Striatum
# How it was run: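 Rat striatal synaptosomes were made as for the DAT assay: 20 µg protein in oxygenated Krebs'-HEPES buffer (pH 7.4) containing pargyline and ascorbic acid. Inhibitor was 0.1 nM–1 mM final (7–9 concentrations), run in duplicate at 34 °C. [3H]5-HT was 10 nM final. Nonspecific uptake was defined with 10 µM fluoxetine. Filters were washed with ice-cold Krebs' buffer containing 1 mM catechol. Specific uptake was expressed as % of control, n = 4 rats.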
# [3] = target: Synaptic vesicular amine transporter (Rattus norvegicus, UniProt Q01827); experiment: Inhibition of VMAT2 in rat striatal synaptic vesicle assessed as reduction of [3H]dopamine uptake after 8 mins by liquid scintillation spectrometric method
# How it was run: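 Vesicles prepared from rat striata by sucrose homogenisation, osmotic shock and differential centrifugation. Inhibitor at 0.1 nM–10 mM with 0.1 µM [3H]DA. Filtration, then scintillation counting. n = 3–4 rats.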
# Rattus norvegicus [4] = organism: Rattus norvegicus; experiment: Selectivity ratio of Ki for DAT in rat striatal synaptosomes to Ki for VMAT2 in rat striatal synaptic vesicle; assay type: subcellular
# How it was run: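 Ratio of DAT Ki to VMAT2 Ki. […] 10 nM [3H]DA then added for 10 min at 34°C. Nonspecific uptake measured with 10 µM GBR 12909. VMAT2 Ki from vesicular [3H]DA uptake.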
# Rattus norvegicus [5] = organism: Rattus norvegicus; experiment: Selectivity ratio of Ki for SERT in rat striatal synaptosomes to Ki for VMAT2 in rat striatal synaptic vesicle; assay type: subcellular
# How it was run: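 Ratio of SERT Ki to VMAT2 Ki. […] 10 nM [3H]5-HT then added for 10 min at 34°C. Nonspecific uptake measured with 10 µM fluoxetine. n = 4 rats. VMAT2 Ki from vesicular [3H]DA uptake.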
# Chain of Sodium-dependent dopamine transporter (P23977 whole entry): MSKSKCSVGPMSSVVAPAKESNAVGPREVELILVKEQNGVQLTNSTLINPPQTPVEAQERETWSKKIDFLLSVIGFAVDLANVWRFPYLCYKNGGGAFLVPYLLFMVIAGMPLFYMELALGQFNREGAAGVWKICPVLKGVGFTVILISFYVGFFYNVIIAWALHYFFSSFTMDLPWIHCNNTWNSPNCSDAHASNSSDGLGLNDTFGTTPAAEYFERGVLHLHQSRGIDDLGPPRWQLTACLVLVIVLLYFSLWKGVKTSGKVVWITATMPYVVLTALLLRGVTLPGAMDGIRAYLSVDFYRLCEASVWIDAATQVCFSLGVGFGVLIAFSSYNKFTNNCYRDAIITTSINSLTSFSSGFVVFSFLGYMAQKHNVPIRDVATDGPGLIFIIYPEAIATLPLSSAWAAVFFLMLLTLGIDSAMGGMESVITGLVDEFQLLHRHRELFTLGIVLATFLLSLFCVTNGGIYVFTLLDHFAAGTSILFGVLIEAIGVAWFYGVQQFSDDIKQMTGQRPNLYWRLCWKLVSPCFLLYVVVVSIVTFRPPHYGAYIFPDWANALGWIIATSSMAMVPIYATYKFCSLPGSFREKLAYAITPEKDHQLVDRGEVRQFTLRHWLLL
# Chain of Synaptic vesicular amine transporter (Q01827 whole entry): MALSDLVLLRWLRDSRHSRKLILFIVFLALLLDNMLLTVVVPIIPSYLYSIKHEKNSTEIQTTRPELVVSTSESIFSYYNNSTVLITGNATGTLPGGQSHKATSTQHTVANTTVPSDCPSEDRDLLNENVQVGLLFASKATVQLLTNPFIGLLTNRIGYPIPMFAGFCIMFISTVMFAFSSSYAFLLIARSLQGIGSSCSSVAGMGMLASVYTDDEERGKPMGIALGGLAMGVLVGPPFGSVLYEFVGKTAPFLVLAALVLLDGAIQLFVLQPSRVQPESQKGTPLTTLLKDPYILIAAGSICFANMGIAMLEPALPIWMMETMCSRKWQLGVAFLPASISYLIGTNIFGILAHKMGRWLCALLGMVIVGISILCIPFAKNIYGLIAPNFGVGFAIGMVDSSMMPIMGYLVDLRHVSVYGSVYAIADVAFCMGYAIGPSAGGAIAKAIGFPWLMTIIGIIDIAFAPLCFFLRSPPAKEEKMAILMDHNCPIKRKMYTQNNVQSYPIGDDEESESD
# Chain of Sodium-dependent serotonin transporter (P31652 whole entry): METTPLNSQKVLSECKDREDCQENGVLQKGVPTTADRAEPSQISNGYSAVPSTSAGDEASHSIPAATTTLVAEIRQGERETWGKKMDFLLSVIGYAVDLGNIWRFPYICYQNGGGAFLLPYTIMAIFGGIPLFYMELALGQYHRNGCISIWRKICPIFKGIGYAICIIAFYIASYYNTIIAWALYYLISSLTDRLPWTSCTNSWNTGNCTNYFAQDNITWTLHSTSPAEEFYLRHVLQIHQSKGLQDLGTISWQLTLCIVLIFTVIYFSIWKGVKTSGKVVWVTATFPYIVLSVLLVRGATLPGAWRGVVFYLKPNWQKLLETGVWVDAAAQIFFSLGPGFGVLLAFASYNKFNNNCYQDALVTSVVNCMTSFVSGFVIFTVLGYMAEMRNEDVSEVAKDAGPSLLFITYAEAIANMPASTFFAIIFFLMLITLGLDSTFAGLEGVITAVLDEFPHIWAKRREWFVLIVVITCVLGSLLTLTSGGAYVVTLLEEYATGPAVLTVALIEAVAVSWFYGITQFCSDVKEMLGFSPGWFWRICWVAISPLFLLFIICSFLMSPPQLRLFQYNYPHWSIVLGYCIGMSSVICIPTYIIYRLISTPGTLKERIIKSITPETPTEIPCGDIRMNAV
Compound,pKi [1],pKi [2],pKi [3],Ratio Ki (Rattus norvegicus [4]),Ratio Ki (Rattus norvegicus [5])
COc1ccc(CC[C@H]2CCC[C@@H](CCc3ccc(OC)cc3)N2C[C@@H](O)CO)cc1,5.84,5.03,–,–,–
Oc1ccc(CC[C@H]2CCC[C@@H](CCc3ccc(OCCF)cc3)N2)cc1,5.78,5.98,7.49,–,–
CN1[C@@H](CCc2ccc(OCCF)cc2)CCC[C@H]1CCc1ccc(OCCF)cc1,5.46,5.13,6.85,–,–
OC[C@H](O)CN1[C@@H](CCc2ccc(O)cc2)CCC[C@H]1CCc1ccc(OCCF)cc1,5.26,5.84,7.20,87,–
CN1[C@@H](CCc2ccc(O)cc2)CCC[C@H]1CCc1ccc(OCCF)cc1,5.53,4.98,7.51,96,335
OC[C@H](O)CN1[C@@H](CCc2ccc(O)cc2)CCC[C@H]1CCc1ccc(O)cc1,5.84,4.89,7.41,–,331
FCCOc1ccc(CC[C@H]2CCC[C@@H](CCc3ccc(OCCF)cc3)N2)cc1,5.78,6.19,7.40,–,–
Oc1ccc(CC[C@H]2CCC[C@@H](CCc3ccc(O)cc3)N2)cc1,6.06,5.99,7.51,–,–
CC(=O)Oc1ccc(CC[C@H]2CCC[C@@H](CCc3ccc(OC(C)=O)cc3)N2C)cc1,5.67,4.94,7.15,–,163
CC(=O)Oc1ccc(CC[C@H]2CCC[C@@H](CCc3ccc(OC(C)=O)cc3)N2)cc1,5.83,5.67,6.66,–,–
CN1[C@@H](CCc2ccc(O)cc2)CCC[C@H]1CCc1ccc(O)cc1,5.87,4.92,7.34,–,260
CN1[C@@H](CCc2ccccc2)CCC[C@H]1CCc1ccccc1 [LOBELANE],5.98,5.44,–,–,–
OC[C@H](O)CN1[C@@H](CCc2ccc(OCCF)cc2)CCC[C@H]1CCc1ccc(OCCF)cc1,5.43,4.48,6.92,30,275
